Compound activity as filed in PubChem.
DENV2 CPE rescue – DENV2-induced cell death inhibition; DENV2-infected cells, cytopathic effect rescue, plate reader; CPE inhibition, % at 9.99 µM; 350,000 compounds, 1.7% hits; AID 651640; in the data active = CPE inhibition above about 20%, passing the limit was not always enough; tested in BHK-21 cells;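 also: 0% = median of neutral control wells and 100% = median of positive control wells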
SIRT5 block – blocks human SIRT5 desuccinylation of peptide. Q9NXA8. Purified SirT5, succinyl-peptide AMC, trypsin-coupled fluorescence. inhibition, % at 15 µM. 330,000 compounds, 1.1% hits. AID 652115; in the data active = inhibition above about 15%
Target sequence (Q9NXA8 whole entry, looked up): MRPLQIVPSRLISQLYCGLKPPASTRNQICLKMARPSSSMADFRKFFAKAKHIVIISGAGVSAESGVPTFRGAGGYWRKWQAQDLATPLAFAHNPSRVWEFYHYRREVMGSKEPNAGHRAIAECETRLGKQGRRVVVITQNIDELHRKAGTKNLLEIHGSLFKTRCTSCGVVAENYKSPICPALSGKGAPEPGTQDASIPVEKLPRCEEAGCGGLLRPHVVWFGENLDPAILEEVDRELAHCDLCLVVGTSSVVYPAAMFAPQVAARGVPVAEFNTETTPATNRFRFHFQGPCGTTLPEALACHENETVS
S100A4 MyoIIA – S100A4-myosin IIA interaction inhibition. P26447. S100A4/TAMRA-MyoIIA peptide fluorescence polarization. inhibition, % at 10.7 µM. 360,000 compounds, 0.14% hits. AID 652163;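 active = mean inhibition of at least 70% across replicates, with every replicate also reaching that level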
Target sequence (P26447 whole entry, looked up): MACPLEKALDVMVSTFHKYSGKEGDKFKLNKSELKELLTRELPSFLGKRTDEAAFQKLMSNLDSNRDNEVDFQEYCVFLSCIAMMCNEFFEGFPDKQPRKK
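assay system = human S100A4 monomer with TAMRA-labelled myosin IIA peptide | also added = labelled myosin peptide probe, 5 nM | incubation = 5 min between mix addition and reading | control set = DMSO and TFP controls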
CAL PDZ FP-1 – inhibitors of human CAL PDZ peptide binding; purified CAL PDZ, TMR-peptide fluorescence polarization, 1 h; inhibition, % at 20 µM; 330,000 compounds, 0.02% hits; AID 504414;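 active = highest replicate inhibition of at least 40%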;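 also: plate controls were DMSO neutral control wells for no effect and unlabeled competitor peptide control wells for full effect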
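Material: tagged CAL PDZ protein CerCALP, purified; buffer or medium: sodium phosphate/NaCl buffer pH 7.4 with TCEP, IgG, Thesit; also added: fluorescent TMR peptide probe; schedule: 1 h incubation at room temperature before polarization reading; technique: fluorescence polarization from S- and P-plane intensities, G-factor corrected; control set: unlabelled peptide and DMSO controls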
ERAP1 HTS inh – inhibitors of human ERAP1 aminopeptidase; 340,000 compounds, 0.15% hits; inhibition, % at 10.7 µM; recombinant ERAP1, Leu-AMC fluorescence, 60 min; Q9NZ08;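 active = mean replicate inhibition of at least 30%, or all replicates individually reaching that 30% level; inactive = mean below 30% and not every replicate reaching it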;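 also: 0% = neutral control wells and 100% = L-leucinethiol positive control wells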
CAL PDZ FP-2 – CAL PDZ (human) peptide binding inhibition | Q9HD26 | purified CAL PDZ, TMR-peptide fluorescence polarization, 1 h | inhibition, % at 24.9 µM | 300,000 compounds, 0.92% hits | AID 602252;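 active = mean inhibition of at least 30% with at least half of replicates also reaching 30%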;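 also: 0% = DMSO neutral control and 100% = excess unlabeled competitor peptide PRC23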
Starred values were filed as active, the others as inactive; ? = inconclusive; . = not tested or not shown; ! = a repeat was not active. A selection: hits, their analogues and other compounds. The true share with any hit is near 2.9%.

SMILES	DENV2 CPE rescue	SIRT5 block	S100A4 MyoIIA	CAL PDZ FP-1	ERAP1 HTS inh	CAL PDZ FP-2
COc1cc2c(cc1NC(=O)C(C)OC(=O)C1CC(=O)N(Cc3ccco3)C1)oc1ccccc12 (stereo unspecified)	.	.	.	-1	.	-1
C[C@H]1CN([C@@H](C)CO)S(=O)(=O)c2ccc(-c3ccncc3)cc2O[C@H]1CN(C)S(=O)(=O)c1ccccc1F	7	-4	2	.	-2	.
C/C=C/c1ccc([C@@H]2[C@@H](CO)N(C(=O)NCCC)[C@H]2CN(C)C(=O)CC)cc1	78*	.	.	.	.	.
O=C(O)CN1C(=O)/C(=C\c2ccccc2OCc2ccccc2)SC1=S	-7	0	-3	.	22	.
C[C@@H]1CN([C@H](C)CO)C(=O)c2cc(C#Cc3ccc(F)cc3)cnc2O[C@@H]1CN(C)C	81*	-2	1	.	-2	.
O=C(C[C@@H]1C[C@H]2c3cc(NC(=O)Nc4ccccc4)ccc3O[C@H]2[C@@H](CO)O1)NCc1ccncc1	-4	1	0	.	-2	.
COc1ccccc1NC(=O)c1cc(S(=O)(=O)N2CCCC2)cn1C	4	-1	-3	0	0	.
O=C(C[C@@H]1CC[C@@H]2[C@H](COC[C@@H](O)CN2CC2CCOCC2)O1)N1CCOCC1	-7	1	-4	.	-1	.
CO[C@H](CN(C)CC1CCOCC1)[C@H](C)CN(C(=O)Nc1ccc(F)cc1)[C@@H](C)CO	5	4	-3	.	-3	.
O=C(Oc1ccc(Oc2ccccc2)cc1)N1CCC(O)CC1	0	34*	-1	-1	3	-3
O=C(CN1C(=O)NC2(CCCC2)C1=O)N1CCN(S(=O)(=O)c2ccccc2[N+](=O)[O-])CC1	38*	0	4	-2	-1	-3
CC(=O)N1CC(=O)N2[C@@H](CO)[C@H](c3ccc(-c4ccc(C)cc4)cc3)[C@@H]2C1	2	4	-2	.	0	.
C[C@H](NC(=O)C[C@@H]1C=C[C@@H](NC(=O)CN2CCOCC2)[C@@H](CO)O1)c1ccccc1	?	27*!	1	.	10	.
Fc1ccc(Cn2nnc3ccccc32)cc1	.	.	.	.	.	123*
C[C@@H]1CCCCO[C@H](CN(C)C(=O)Nc2cccc3ccccc23)[C@H](C)CN([C@@H](C)CO)C(=O)c2cc(NS(=O)(=O)c3cn(C)cn3)ccc2O1	-11	.	.	.	.	.
O=S(=O)(O)c1ccc(N=NNc2ccc(Br)cc2)cc1	9	1	-1	-1	5	52*
Cc1ccc(S(=O)(=O)N(C)C[C@H]2OCCCC[C@@H](C)Oc3ccc(NS(=O)(=O)c4ccccc4)cc3C(=O)N([C@H](C)CO)C[C@H]2C)cc1	-3	19*	0	.	3	.
CSCCC(NC(=O)c1ccco1)C(=O)NCC1CCCO1 (stereo unspecified)	67*	-1	-1	0	0	.
Cc1cc(C)c2nc(SC(C)C(=O)NCC(=O)Nc3ccc(F)c(F)c3F)cc(C)c2c1 (stereo unspecified)	28*	-5	-10	0	2	-4
COc1ccc(-c2[nH]ncc2CN2CCCC(C(=O)c3cccc(OC)c3)C2)cc1 (stereo unspecified)	-3	18*	-3	0	0	-5
Cc1noc(C)c1NC(=O)N(C)C[C@@H]1OCCCC[C@H](C)Oc2ccc(NS(=O)(=O)c3cn(C)cn3)cc2C(=O)N([C@@H](C)CO)C[C@@H]1C	-3	.	.	.	.	.
CCC(=O)N1C[C@@H]2[C@H](c3ccccc31)[C@@H](CO)N2C(=O)Nc1ccccc1F	15	4	0	.	-2	.
O=C1c2ccccc2C(Nc2ccc(F)c(Cl)c2)N1Cc1ccco1 (stereo unspecified)	36*	12	6	-1	5	.
CN(C)CCN1CCN(C(c2ccnc3ccccc23)c2nnnn2-c2ccc3c(c2)OCCO3)CC1 (stereo unspecified)	22*	-9	-16	.	-2	.
CCCCN(C=O)c1c(CC)nc2ccc(C(=O)N3CCCCC3)cn12	-1	44*	10	.	0	.
O=C(N[C@@H]1CC[C@@H](CCNS(=O)(=O)c2ccc(Cl)cc2)O[C@@H]1CO)c1ccccn1	?	-3	4	.	-3	.
